Bioassay records from PubChem BioAssay.
MLL AF4-AF9 inh – inhibitors of human MLL-AF4/AF9 interaction; AID 651704; P42568; actives 0.47% (n = 350,000); AlphaScreen, biotin-AF4 peptide binding to FLAG-AF9; inhibition, % at 10 µM;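 active = every replicate reaching a set inhibition limit, whatever the replicate mean, cut at about 25% in these data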;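 also: 0% = plate neutral control median and 100% = total signal loss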
Target sequence (P42568 whole entry, looked up): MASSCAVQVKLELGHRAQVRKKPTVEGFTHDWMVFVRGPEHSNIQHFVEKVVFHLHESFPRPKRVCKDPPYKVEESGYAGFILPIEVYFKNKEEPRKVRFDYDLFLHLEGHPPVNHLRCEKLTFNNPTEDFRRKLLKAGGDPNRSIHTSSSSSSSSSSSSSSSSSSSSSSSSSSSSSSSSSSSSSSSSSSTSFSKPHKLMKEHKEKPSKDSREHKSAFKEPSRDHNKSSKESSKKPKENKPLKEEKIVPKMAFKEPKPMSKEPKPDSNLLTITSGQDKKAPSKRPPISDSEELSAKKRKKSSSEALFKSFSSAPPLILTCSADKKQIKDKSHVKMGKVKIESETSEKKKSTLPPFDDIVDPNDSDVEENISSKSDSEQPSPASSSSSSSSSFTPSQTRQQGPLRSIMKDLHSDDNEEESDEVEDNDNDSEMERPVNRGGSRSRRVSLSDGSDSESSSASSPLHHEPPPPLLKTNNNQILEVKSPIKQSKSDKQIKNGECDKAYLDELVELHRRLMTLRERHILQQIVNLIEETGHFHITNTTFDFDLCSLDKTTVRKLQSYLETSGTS
DENV2 CPE rescue – inhibitors of DENV2 cytopathic effect; DENV2-infected cells, cytopathic effect rescue, plate reader; CPE inhibition, % at 9.99 µM; actives 1.7% (n = 350,000); AID 651640; in the data active = CPE inhibition above about 20%, passing the limit was not always enough; tested in BHK-21 cells;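 also: 0% = median of neutral control wells and 100% = median of positive control wells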
SIRT5 inh – sirtuin-5 (human) deacylase inhibition | Q9NXA8 | Purified SirT5, succinyl-peptide AMC, trypsin-coupled fluorescence | inhibition, % at 15 µM | actives 1.1% (n = 330,000) | AID 652115; in the data active = inhibition above about 15%
CaV13 ICDI inh – Primary screen for inhibitors of IQ motif and Ca2+-dependent inactivation inhibitor domain binding in CACNA1D, Förster resonance energy transfer in living cells, …; HEK cells, CFP/YFP FRET ICDI-IQ, plate reader, 10 min; percent FRET-ratio fall versus neutral wells; inhibition, % at 12.3 µM; actives 0.098% (n = 340,000); AID 743397;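 active = mean replicate inhibition of at least 30% and at least 1% of replicates passing that level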;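 also: 0% = median of the neutral control wells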
S100A4 MyoIIA – S100A4-myosin IIA interaction inhibition | P26447 | S100A4/TAMRA-MyoIIA peptide fluorescence polarization | inhibition, % at 10.7 µM | actives 0.14% (n = 360,000);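 active = mean inhibition of at least 70% across replicates, with every replicate also reaching that level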
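Assay system: human S100A4 monomer with TAMRA-labelled myosin IIA peptide / Buffer or medium: Calcium-containing HEPES buffer, pH 7.2 / Reagent: TAMRA-labelled myosin IIA heavy-chain peptide probe, 5 nM / Compound: one dose per compound / Timing: polarization read 5 min after assay mix addition, stable 5–60 min / Benchmarks: neutral control DMSO, positive control TFP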
Active calls of the source: *; ? = inconclusive; . = not tested or not shown. Sampled rows, rich in hits. Any-hit rate of the full collection: about 2.7%.

SMILES	MLL AF4-AF9 inh	DENV2 CPE rescue	SIRT5 inh	CaV13 ICDI inh	S100A4 MyoIIA
COc1ccc(C(=O)Nc2ccc3c(c2)C(=O)N(C)C[C@@H](OC)[C@H](C)CN[C@@H](C)CO3)cc1	-2	11	-12	.	7
CO[C@H]1CN(C)C(=O)c2cc(NS(=O)(=O)c3ccc(-c4ccccc4)cc3)ccc2OC[C@H](C)NC[C@H]1C	4	-7	3	.	-12
Cc1ccc(NC(=O)c2cc(-c3cc(Cl)ccc3C)n[nH]2)cc1NS(C)(=O)=O	4	27*	.	-4	0
CC(C)C#Cc1ccc([C@H]2[C@H](C#N)N(C(=O)C3CCC3)[C@H]2CO)cc1	-1	57*	3	.	-9
CCC(=O)N1CC2(C1)[C@@H](c1ccc(-c3cccc(C)c3)cc1)[C@@H](CO)N2S(C)(=O)=O	-2	27*	-5	.	0
C[C@@H]1CCCCO[C@@H](CN(C)S(=O)(=O)c2ccc(Cl)cc2)[C@H](C)CN([C@H](C)CO)C(=O)c2cc(NC(=O)Nc3ccc4c(c3)OCO4)ccc2O1	2	6	2	.	4
Cc1ccc(S(=O)(=O)Nc2ccc3c(c2)C(=O)N([C@@H](C)CO)C[C@H](C)[C@H](CN(C)C(=O)Nc2cccc4ccccc24)OCCCC[C@@H](C)O3)cc1	-7	-3	0	.	9
COc1cc(CNc2nccn3ccnc23)cc(OC)c1	0	36*	.	-5	-20
CN(C)CCCNC(=O)C[C@@H]1CC[C@H]2[C@@H](COC[C@@H](O)CN2Cc2ccc(Cl)c(Cl)c2)O1	4	-1	4	.	137*
CC(C)C(NC(=O)OCc1ccccc1)C(=O)NC(Cc1ccc(O)cc1)C(=O)O (configuration not stated)	2	10	-4	-4	-9
COc1ccc2c3c(n(C)c2c1)[C@H](CO)N(Cc1ccccc1F)CC31CCN(CC2CC2)CC1	40*	6	-5	.	6
O=C(O)c1ccccc1NS(=O)(=O)c1ccc(N/N=C/c2cccc(O)c2O)c([N+](=O)[O-])c1	1	8	13	-6	-8
COc1ccccc1CN1C[C@@H](C)[C@@H](OC)CN(C)C(=O)c2cc(NC(C)=O)ccc2OC[C@H]1C	4	3	0	.	3
CC(C)CC#Cc1ccc2c(c1)O[C@H](CN(C)C(=O)Nc1ccccc1F)[C@@H](C)CN([C@H](C)CO)S2(=O)=O	2	-16	7	.	-9
Cc1noc(C)c1S(=O)(=O)Nc1ccc2c(c1)CC(=O)N([C@@H](C)CO)C[C@H](C)[C@@H](CN(C)S(=O)(=O)c1c(C)noc1C)O2	-1	-1	1	.	9
COc1ccc(NC(=O)[C@@H]2CC=C[C@@H]3CCN(Cc4ccc(Cl)c(Cl)c4)C(=O)[C@@H]32)cc1	-2	-5	1	-5	1
C[C@H](CO)N1C[C@H](C)[C@H](CN(C)C)Oc2ccc(NS(=O)(=O)c3ccccc3)cc2CC1=O	-4	4	5	.	95*
CCOC(=O)c1cccc(C(=O)OCC)n1	-2	.	.	-3	2
CC(C)CC#Cc1ccc2c(c1)O[C@@H](CN(C)Cc1cccnc1)[C@@H](C)CN([C@H](C)CO)S2(=O)=O	2	9	.	.	-8
COc1ccc(/C=N/Nc2cc(N(C)C)nc(N(C)C)n2)cc1	28*	-4	2	-1	4
CO[C@@H]1CN(C)C(=O)c2ccc(NC(=O)CN(C)C)cc2OC[C@@H](C)N(C(=O)c2ccncc2)C[C@H]1C	-1	-2	2	.	.
CCN1CCN(CCNC(=O)c2ccc(CS(=O)(=O)c3c(Cl)cccc3Cl)o2)CC1	-6	?	.	-2	8
C[C@@H]1CCCCO[C@@H](CN(C)S(=O)(=O)c2ccccc2)[C@H](C)CN([C@H](C)CO)C(=O)c2cc(NS(=O)(=O)c3ccc(Cl)cc3)ccc2O1	0	-5	14	.	-16
Cc1cnc(C(=O)OCC(=O)C23CC4CC(CC(C4)C2)C3)cn1	0	-1	17*	-8	-5
